Reference: ChEMBL document CHEMBL4393735, “Molecular modelling, synthesis, and biological evaluations of a 3,5-disubstituted isoxazole fatty acid analogue as a PPARα-selective agonist” (Bioorg Med Chem, 2019)
The source made the active and inactive calls.

How the values were obtained:
[1] = molecular target: T1, Peroxisome proliferator-activated receptor gamma (Homo sapiens) (UniProt P37231); experiment: Agonist activity at full length human FLAG-tagged GAL4-DBD fused PPARgamma LBD (205 to 505 residues) expressed in COS1 cells transfected with hRXRalpha and hPLIN1-driven reporter assessed as PLIN1 mRNA level at 50 uM measured after 18 hrs by dual luciferase reporter gene assay; format: cell-based
T1 sequence (whole entry): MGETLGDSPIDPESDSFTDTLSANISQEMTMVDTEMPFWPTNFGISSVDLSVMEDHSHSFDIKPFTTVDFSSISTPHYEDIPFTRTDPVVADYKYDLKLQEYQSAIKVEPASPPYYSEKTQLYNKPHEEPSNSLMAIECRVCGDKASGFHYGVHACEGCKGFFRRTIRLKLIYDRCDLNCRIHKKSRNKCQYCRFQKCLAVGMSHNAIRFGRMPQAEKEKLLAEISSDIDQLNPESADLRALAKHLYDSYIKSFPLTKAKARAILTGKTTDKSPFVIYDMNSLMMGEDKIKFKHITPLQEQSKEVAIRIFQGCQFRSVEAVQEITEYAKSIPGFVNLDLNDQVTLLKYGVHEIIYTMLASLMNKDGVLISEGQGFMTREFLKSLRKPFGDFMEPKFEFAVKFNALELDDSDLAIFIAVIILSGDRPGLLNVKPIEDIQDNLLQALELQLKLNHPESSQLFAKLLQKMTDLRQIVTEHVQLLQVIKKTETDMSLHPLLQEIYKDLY
Summary of the method: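 COS-1 cells were transfected with full-length human PPARα (or PPARγ) plus RXRα expression plasmids, with a wild-type or PPRE-mutated CPT1A-intronic (or PLIN1) luciferase reporter and pRL-CMV. Cells were treated with 50 μM in 0.1% DMSO (final) for 18 h. Dual-luciferase read-out normalized to DMSO control. Three biological replicates in quadruplicate, mean ± SEM.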

[2] = molecular target: T2, Peroxisome proliferator-activated receptor alpha (Homo sapiens) (UniProt Q07869); experiment: Agonist activity at PPARalpha in human Huh7 cells assessed as SREBF1 mRNA expression at 50 uM measured after 18 hrs by qRT-PCR analysis; format: cell-based
T2 sequence (whole entry): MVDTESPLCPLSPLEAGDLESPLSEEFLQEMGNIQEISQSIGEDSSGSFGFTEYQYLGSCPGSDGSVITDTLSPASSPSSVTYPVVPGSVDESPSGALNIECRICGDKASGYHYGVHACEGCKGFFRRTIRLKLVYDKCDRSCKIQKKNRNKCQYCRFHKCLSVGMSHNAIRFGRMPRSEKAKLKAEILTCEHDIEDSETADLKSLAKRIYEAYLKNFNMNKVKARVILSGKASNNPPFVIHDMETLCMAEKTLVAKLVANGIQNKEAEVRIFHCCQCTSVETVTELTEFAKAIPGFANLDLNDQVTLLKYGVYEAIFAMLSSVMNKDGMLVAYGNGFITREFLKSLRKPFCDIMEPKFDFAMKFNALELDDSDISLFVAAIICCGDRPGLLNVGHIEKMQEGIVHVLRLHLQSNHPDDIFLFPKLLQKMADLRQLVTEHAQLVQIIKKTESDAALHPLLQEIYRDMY
Summary of the method: (§1)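 Treatment for 18 h at 50 μM (or 1 μM for the 1 μM agents), DMSO vehicle. Harvested for qPCR. mRNA normalized to TBP by the comparative threshold method, expressed relative to DMSO control. Two biological replicates run in duplicate, mean ± SEM. Primary hepatocytes came from male C57BL/6N mice aged 7–8 weeks, isolated by portal-vein perfusion and digestion, seeded on collagen I and used on day 2. HuH-7 cells were kept in DMEM with 10% FBS and ITS.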

[3] = test system: SGBS; experiment: Upregulation of PLIN1 gene expression in human preadipocyte derived from Simpson-Golabi-Behmel syndrome (SGBS) patient at 25 uM measured for 12 days by qRT-PCR analysis; format: functional, cell-based
Summary of the method: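 SGBS cells were differentiated with serum-free induction medium containing 25 μM test agent, 2 μM rosiglitazone or 0.1% DMSO from day 0. IBMX and dexamethasone were removed on day 4 and medium was renewed on day 8. RNA was taken on days 0, 4, 8 and 12 for qPCR, normalized to TBP and to day 0. At least three biological replicates in duplicate, two-way ANOVA with Bonferroni.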

[4] = molecular target: T3, Peroxisome proliferator-activated receptor delta (Homo sapiens) (UniProt Q03181); experiment: Agonist activity at full length human GAL4-DBD fused PPARdelta LBD expressed in COS1 cells at 25 to 50 uM measured after 18 hrs by dual luciferase reporter gene assay; format: cell-based
T3 sequence (whole entry): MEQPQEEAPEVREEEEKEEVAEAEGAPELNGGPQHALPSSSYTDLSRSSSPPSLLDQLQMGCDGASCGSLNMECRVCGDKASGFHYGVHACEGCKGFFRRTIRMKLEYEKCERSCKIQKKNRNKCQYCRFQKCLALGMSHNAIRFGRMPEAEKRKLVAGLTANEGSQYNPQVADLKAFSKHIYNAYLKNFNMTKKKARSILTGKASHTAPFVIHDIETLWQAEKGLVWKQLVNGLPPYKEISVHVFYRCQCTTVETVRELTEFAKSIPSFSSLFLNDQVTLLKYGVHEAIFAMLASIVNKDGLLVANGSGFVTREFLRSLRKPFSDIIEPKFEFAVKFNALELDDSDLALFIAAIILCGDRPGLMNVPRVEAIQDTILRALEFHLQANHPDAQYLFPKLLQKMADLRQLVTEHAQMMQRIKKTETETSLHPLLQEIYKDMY
Summary of the method: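 COS-1 cells were transfected using Lipofectamine 2000 with GAL4-DBD–human NR-LBD plasmid, a 5×UAS-SV40 firefly luciferase reporter and pRL-CMV. After 6 h, cells were treated with 0, 25 or 50 μM in 0.1% DMSO (final) for 18 h. Firefly signal was normalized to Renilla, then to DMSO control and GAL4-only. Three biological replicates in quadruplicate, mean ± SEM, two-way ANOVA with Bonferroni.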

[5] = molecular target: T2, Peroxisome proliferator-activated receptor alpha (Homo sapiens); experiment: Agonist activity at PPARalpha in human Huh7 cells assessed as SCD1 mRNA expression at 50 uM measured after 18 hrs by qRT-PCR analysis; format: cell-based; summary of the method: as §1
[6] = test system: COS-1; experiment: Cytotoxicity against African green monkey COS1 cells assessed as reduction in cell viability at 10^-3 M by XTT based assay relative to control; details: chlorocebus aethiops, cos-1, 1000 µM
Summary of the method: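 COS-1 cells were treated across the same concentration series as the GAL4 dose-response runs. Cytotoxicity was measured as LDH released into medium (absorbance 492/750 nm) and by XTT viability assay (absorbance 450/690 nm). Results expressed relative to control.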

[7] = test system: SGBS; experiment: Induction of adipocyte differentiation in human preadipocyte derived from Simpson-Golabi-Behmel syndrome (SGBS) patient assessed as lipid accumulation at 25 uM measured for 12 days by Oil red O staining based microscopic analysis; format: functional, cell-based
Summary of the method: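 Differentiation of SGBS preadipocytes was started in serum-free medium with transferrin, insulin, T3, hydrocortisol, IBMX and dexamethasone, plus 25 μM test agent, 2 μM rosiglitazone or 0.1% DMSO. On day 4 medium was switched to lack IBMX and dexamethasone, and it was renewed on day 8. Cells were fixed with 4% PFA and stained with 0.3% Oil Red O on days 0, 4, 8 and 12, then photographed.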

Activity [1]: inactive
Activity [2]: inactive
Activity [4]: inactive
Activity [5]: inactive
Structure (SMILES): CCCCCCCc1cc(CCCCCC(=O)O)no1
Activity [3]: Active
Activity [6]: 40%
Activity [7]: Active
